According to PubChem BioAssay AID1793 (Vanderbilt High Throughput Screening Facility, 2009):

Legend:
Test in all cases: off-target binding across receptor and channel panel, profiling panel, selectivity assay for Cl- transport modulator project, biochemical, MDS panel, antagonist ancillary profile (AID 1793)
[1] = target: Beta-2 adrenergic receptor (Homo sapiens) (UniProt P07550); conditions: MDS Pharma radioligand binding panel, % inhibition; measured here: Adrenergic b2 human; at 10 µM; stronger effect = higher value
Method in brief: (§1)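 Assay system – GPCR, ion channel, transporter off-target panel · Doses – lead compound at one single concentration, 10 µM · Read-out basis – Ancillary (off-target) activity of the lead compound per target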

[2] = target: Adenosine receptor A2a (Homo sapiens) (UniProt P29274); conditions: MDS Pharma radioligand binding panel, % inhibition; measured here: Adenosine A2 human; at 10 µM; stronger effect = higher value
Method in brief: as §1

[3] = target: Alpha-1A adrenergic receptor (Rattus norvegicus) (UniProt P43140); conditions: MDS Pharma radioligand binding panel, % inhibition; measured here: Adrenergic a1A rat; at 10 µM; stronger effect = higher value
Method in brief: as §1

[4] = target: Androgen receptor (Rattus norvegicus) (UniProt P15207); conditions: MDS Pharma radioligand binding panel, % inhibition; measured here: Androgen receptor rat; at 10 µM; stronger effect = higher value
Method in brief: as §1

[5] = target: Alpha-2A adrenergic receptor (Homo sapiens) (UniProt P08913); conditions: MDS Pharma radioligand binding panel, % inhibition; measured here: Adrenergic a2A human; at 10 µM; stronger effect = higher value
Method in brief: as §1

[6] = target: B2 bradykinin receptor (Homo sapiens) (UniProt P30411); conditions: MDS Pharma radioligand binding panel, % inhibition; measured here: Bradykinin B2 human; at 10 µM; stronger effect = higher value
Method in brief: as §1

[7] = target: Adenosine receptor A1 (Homo sapiens) (UniProt P30542); conditions: MDS Pharma radioligand binding panel, % inhibition; at 10 µM; stronger effect = higher value
Method in brief: as §1

[8] = target: B1 bradykinin receptor (Homo sapiens) (UniProt P46663); conditions: MDS Pharma radioligand binding panel, % inhibition; measured here: Bradykinin B1 human; at 10 µM; stronger effect = higher value
Method in brief: as §1

[9] = target: Beta-1 adrenergic receptor (Homo sapiens) (UniProt P08588); conditions: MDS Pharma radioligand binding panel, % inhibition; measured here: Adrenergic b1 human; at 10 µM; stronger effect = higher value
Method in brief: as §1

[10] = target: Adenosine receptor A3 (Homo sapiens) (UniProt P0DMS8); conditions: MDS Pharma radioligand binding panel, % inhibition; measured here: Adenosine A3 human; at 10 µM; stronger effect = higher value
Method in brief: as §1

[11] = target: Alpha-1D adrenergic receptor (Homo sapiens) (UniProt P25100); conditions: MDS Pharma radioligand binding panel, % inhibition; measured here: Adrenergic a1D human; at 10 µM; stronger effect = higher value
Method in brief: as §1

[12] = target: Alpha-1B adrenergic receptor (Rattus norvegicus) (UniProt P15823); conditions: MDS Pharma radioligand binding panel, % inhibition; measured here: Adrenergic a1B rat; at 10 µM; stronger effect = higher value
Method in brief: as §1

[13] = target: Voltage-dependent L-type calcium channel subunit alpha-1C (Rattus norvegicus) (UniProt P22002); conditions: MDS Pharma radioligand binding panel, % inhibition; measured here: L-type Ca channel BTZ rat; at 10 µM; stronger effect = higher value
Method in brief: as §1

Chain of Alpha-1B adrenergic receptor (Rattus norvegicus) (P15823 whole entry, looked up): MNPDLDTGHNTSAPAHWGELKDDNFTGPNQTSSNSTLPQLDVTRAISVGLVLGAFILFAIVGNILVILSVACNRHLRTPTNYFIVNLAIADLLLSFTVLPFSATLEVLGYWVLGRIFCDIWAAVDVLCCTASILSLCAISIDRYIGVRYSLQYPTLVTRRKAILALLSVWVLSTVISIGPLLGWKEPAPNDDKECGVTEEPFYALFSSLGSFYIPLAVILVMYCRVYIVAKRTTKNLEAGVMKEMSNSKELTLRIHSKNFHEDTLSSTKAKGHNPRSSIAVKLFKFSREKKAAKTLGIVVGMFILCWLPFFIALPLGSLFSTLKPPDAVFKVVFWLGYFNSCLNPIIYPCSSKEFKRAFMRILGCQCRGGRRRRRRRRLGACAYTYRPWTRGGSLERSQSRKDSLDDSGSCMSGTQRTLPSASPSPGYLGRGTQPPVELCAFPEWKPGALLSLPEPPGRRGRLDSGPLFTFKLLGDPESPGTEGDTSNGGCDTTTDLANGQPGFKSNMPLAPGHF
Chain of B1 bradykinin receptor (Homo sapiens) (P46663 whole entry, looked up): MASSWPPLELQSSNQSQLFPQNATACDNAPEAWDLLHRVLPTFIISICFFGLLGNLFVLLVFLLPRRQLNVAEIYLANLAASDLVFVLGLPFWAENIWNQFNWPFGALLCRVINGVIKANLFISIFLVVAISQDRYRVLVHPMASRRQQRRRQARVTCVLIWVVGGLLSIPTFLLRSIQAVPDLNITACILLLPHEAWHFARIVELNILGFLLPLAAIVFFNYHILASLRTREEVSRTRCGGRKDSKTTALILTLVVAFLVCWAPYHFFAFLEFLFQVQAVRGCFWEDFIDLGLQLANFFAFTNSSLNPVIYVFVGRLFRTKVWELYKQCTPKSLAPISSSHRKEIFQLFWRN
Chain of Beta-1 adrenergic receptor (Homo sapiens) (P08588 whole entry, looked up): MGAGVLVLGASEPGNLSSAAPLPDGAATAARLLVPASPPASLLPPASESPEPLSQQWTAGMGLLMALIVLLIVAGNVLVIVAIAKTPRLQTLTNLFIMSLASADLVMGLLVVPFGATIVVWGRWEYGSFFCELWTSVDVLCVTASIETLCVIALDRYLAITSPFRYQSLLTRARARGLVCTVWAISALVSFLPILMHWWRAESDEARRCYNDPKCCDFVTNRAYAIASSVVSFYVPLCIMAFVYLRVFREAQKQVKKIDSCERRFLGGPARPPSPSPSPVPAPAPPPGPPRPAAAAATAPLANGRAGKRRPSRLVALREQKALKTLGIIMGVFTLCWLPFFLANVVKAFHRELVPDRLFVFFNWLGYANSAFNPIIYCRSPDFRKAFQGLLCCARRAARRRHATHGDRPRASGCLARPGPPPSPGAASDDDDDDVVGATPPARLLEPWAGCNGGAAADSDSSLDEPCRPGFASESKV
Chain of Alpha-1A adrenergic receptor (Rattus norvegicus) (P43140 whole entry, looked up): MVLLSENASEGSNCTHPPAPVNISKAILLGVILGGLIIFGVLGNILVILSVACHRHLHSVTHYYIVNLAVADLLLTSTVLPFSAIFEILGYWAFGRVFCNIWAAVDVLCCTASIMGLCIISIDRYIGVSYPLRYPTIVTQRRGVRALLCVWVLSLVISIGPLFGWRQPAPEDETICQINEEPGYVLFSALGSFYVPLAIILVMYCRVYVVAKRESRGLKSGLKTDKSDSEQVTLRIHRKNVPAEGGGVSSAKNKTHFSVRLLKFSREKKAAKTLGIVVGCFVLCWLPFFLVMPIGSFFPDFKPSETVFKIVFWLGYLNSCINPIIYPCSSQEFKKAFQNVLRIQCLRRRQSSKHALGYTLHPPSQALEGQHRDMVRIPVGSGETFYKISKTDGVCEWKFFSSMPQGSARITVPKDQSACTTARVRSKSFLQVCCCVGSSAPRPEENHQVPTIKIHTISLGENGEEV
Chain of Alpha-2A adrenergic receptor (Homo sapiens) (P08913 whole entry, looked up): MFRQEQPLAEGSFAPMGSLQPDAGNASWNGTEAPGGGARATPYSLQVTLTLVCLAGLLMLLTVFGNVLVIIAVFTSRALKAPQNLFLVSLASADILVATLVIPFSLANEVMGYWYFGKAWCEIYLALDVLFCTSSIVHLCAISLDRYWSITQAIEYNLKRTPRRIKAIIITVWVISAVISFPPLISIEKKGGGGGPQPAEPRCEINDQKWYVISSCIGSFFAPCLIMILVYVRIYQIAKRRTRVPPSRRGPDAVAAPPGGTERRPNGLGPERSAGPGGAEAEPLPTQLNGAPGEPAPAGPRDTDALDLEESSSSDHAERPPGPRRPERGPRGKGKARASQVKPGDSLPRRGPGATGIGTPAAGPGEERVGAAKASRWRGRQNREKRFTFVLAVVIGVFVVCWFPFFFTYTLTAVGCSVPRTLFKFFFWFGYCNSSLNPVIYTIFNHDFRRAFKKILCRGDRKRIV
Chain of Alpha-1D adrenergic receptor (Homo sapiens) (P25100 whole entry, looked up): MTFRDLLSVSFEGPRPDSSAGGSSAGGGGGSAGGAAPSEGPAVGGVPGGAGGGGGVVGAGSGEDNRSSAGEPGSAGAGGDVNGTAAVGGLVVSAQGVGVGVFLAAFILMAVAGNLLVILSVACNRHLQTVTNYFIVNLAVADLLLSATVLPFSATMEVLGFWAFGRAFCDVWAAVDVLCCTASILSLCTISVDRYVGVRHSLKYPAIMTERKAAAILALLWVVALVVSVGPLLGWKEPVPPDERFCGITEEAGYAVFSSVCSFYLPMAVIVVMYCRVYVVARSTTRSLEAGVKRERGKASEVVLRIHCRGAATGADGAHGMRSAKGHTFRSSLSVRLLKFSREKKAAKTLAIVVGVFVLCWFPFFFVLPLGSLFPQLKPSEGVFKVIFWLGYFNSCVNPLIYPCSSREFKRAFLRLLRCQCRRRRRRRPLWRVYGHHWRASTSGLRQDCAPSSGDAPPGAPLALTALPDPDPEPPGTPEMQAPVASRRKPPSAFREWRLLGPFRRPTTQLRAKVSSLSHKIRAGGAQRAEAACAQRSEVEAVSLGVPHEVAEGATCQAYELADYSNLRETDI
Chain of Beta-2 adrenergic receptor (Homo sapiens) (P07550 whole entry, looked up): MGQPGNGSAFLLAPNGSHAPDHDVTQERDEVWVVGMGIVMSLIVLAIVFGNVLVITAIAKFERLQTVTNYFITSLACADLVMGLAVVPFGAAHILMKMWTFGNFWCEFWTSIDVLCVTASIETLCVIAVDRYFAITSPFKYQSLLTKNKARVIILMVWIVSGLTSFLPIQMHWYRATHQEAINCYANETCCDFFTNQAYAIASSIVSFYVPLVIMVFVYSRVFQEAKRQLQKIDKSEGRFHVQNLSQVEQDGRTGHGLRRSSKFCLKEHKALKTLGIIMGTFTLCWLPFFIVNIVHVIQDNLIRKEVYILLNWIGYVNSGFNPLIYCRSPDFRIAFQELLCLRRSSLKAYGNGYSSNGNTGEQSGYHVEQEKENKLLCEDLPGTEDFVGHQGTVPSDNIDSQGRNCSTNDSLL
Chain of Androgen receptor (Rattus norvegicus) (P15207 whole entry, looked up): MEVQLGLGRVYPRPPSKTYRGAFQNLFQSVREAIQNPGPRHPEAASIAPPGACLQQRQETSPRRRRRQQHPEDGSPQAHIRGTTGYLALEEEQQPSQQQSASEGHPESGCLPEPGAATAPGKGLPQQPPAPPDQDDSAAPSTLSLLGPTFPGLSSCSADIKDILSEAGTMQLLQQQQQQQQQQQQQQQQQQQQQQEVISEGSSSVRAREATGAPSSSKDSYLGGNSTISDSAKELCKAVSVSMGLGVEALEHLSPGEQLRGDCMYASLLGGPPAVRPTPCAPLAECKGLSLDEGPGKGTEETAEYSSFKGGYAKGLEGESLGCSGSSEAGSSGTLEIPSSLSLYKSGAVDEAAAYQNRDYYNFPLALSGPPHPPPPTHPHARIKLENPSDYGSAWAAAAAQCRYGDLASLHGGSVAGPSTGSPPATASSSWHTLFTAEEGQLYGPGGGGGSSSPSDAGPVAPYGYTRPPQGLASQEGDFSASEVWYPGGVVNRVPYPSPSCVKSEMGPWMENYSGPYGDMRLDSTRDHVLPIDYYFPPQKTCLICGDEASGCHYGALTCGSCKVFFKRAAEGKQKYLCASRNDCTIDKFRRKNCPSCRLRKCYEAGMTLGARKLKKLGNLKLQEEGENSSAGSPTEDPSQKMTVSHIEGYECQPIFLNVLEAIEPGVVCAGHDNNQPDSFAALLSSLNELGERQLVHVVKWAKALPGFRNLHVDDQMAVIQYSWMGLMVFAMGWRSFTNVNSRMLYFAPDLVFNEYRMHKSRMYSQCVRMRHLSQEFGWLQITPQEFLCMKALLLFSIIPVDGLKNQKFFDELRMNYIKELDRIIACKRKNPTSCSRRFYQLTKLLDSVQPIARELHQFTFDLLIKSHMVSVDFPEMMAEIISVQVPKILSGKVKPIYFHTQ
Chain of Adenosine receptor A2a (Homo sapiens) (P29274 whole entry, looked up): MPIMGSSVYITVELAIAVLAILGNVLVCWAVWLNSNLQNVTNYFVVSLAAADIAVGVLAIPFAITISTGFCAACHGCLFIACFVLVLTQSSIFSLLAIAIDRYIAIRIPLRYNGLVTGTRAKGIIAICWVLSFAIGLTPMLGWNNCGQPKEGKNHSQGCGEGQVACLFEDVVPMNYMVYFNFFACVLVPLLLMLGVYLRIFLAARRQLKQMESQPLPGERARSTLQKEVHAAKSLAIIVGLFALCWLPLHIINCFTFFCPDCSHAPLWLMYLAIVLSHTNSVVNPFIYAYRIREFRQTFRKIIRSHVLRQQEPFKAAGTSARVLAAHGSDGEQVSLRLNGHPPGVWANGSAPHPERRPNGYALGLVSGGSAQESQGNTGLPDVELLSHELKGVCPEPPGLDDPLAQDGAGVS
Chain of Adenosine receptor A3 (Homo sapiens) (P0DMS8 whole entry, looked up): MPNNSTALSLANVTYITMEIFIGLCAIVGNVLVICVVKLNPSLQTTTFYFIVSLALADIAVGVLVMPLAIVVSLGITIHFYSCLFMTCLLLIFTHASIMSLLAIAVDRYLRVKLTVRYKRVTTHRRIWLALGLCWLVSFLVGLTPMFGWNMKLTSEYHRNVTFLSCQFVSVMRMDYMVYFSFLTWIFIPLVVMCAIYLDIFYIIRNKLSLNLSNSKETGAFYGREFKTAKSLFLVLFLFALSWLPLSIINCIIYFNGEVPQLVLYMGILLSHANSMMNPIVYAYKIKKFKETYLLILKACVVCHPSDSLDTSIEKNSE

Question: How did the inhibition [1] turn out when `Cc1csc(N(C)C(=O)CSc2ccc(-c3ccccc3)nn2)n1` was run?
Answer: The inhibition was 9%.

Question: What about the inhibition [2] of the same compound?
Answer: Its inhibition is 38%.

Question: And the inhibition [3]?
Answer: The inhibition was 33%.

Question: What about the inhibition [4] of the same compound?
Answer: The inhibition was 4%.

Question: And the inhibition [5]?
Answer: Its inhibition is -7%.

Question: And the inhibition [6]?
Answer: Its inhibition is 2%.

Question: And the inhibition [7]?
Answer: The inhibition was 31%.

Question: What about the inhibition [8] of the same compound?
Answer: The inhibition was 6%.

Question: What about the inhibition [9] of the same compound?
Answer: The inhibition was 10%.

Question: What about the inhibition [10] of the same compound?
Answer: The inhibition was 38%.

Question: And the inhibition [11]?
Answer: The inhibition was 16%.

Question: And the inhibition [12]?
Answer: The inhibition was 3%.

Question: And the inhibition [13]?
Answer: Its inhibition is 10%.
